According to ChEMBL document CHEMBL4017487, “Design and Synthesis of γ- and δ-Lactam M1 Positive Allosteric Modulators (PAMs): Convulsion and Cholinergic Toxicity of an M1-Selective PAM with Weak Agonist Activity” (J Med Chem, 2017):

Legend:
[1] = target: T1, Muscarinic acetylcholine receptor M1 (Homo sapiens, UniProt P11229); assay: Positive allosteric modulation of human muscarinic acetylcholine receptor M1 expressed in CHO cells assessed as increase in acetylcholine-induced calcium mobilization preincubated for 10 mins followed by acetylcholine addition by Fluo-8-AM dye based FLIPR assay; assay type: ADME, cell-based
T1 sequence (P11229 whole entry): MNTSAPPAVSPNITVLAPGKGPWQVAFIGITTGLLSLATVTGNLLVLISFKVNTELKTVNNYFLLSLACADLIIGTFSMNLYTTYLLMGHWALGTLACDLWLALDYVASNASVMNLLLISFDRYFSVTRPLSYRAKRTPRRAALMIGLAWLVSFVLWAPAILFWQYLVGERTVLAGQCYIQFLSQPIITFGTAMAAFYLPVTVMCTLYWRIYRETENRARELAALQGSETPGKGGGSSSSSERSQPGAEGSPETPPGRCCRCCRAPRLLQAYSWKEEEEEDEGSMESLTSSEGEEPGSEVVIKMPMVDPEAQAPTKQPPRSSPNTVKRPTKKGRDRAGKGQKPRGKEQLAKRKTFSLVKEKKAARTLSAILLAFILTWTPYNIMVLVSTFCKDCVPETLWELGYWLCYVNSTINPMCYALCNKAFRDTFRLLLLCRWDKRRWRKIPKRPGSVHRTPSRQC
Summary of the method: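 M1 potentiation (PAM) format: calcium mobilization read on a FLIPR plate reader with an EC20 concentration of ACh present. EC50 is the geometric mean of at least three experiments.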

MDR1 = assay: Efflux ratio of permeability from basolateral to apical side over apical to basolateral side in MDCK1 cells expressing MDR1; assay type: ADME, cell-based, Canis lupus familiaris; settings: dog, MDCK-MDR1
Summary of the method: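 MDCKI-MDR1 cells (MDCK epithelial line transfected with MDR1/P-gp; from the NIH). Permeability measured as a rate in 10−6 cm/s in both directions; value is the BA/AB ratio.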

[2] = Intrinsic clearance in human liver microsomes; assay type: ADME, microsome; settings: read-out: CLH
Mus musculus = assay: In vivo agonist activity at muscarinic acetylcholine receptor M1 in C57BL/6 mouse assessed as unbound brain concentration required to show 2 fold increase in IP1 accumulation in striatum at 1 to 10 mg/kg, sc measured after 2 hrs; assay type: organism-based
Summary of the method: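 Cb,u giving a 2-fold rise in striatal IP1 in C57BL/6 mice, estimated by interpolation of individual-mouse IP1 versus free brain exposure data.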

[3] = (§1) Ratio of unbound Cmax in dog brain assessed as convulsions at 15 mg/kg, po administered as single dose to unbound brain concentration for agonist activity at muscarinic acetylcholine receptor M1 in C57BL/6 mouse assessed as required to show 2 fold increase in IP1 accumulation in striatum at 1 to 10 mg/kg, sc; assay type: organism-based
[4] = target: T1, Muscarinic acetylcholine receptor M1; assay: Agonist activity at human muscarinic acetylcholine receptor M1 expressed in CHO cells assessed as increase in calcium mobilization incubated for 10 mins by Fluo-8-AM dye based FLIPR assay; assay type: cell-based
Summary of the method: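 M1 FLIPR calcium mobilization run in agonist mode (compound added without the EC20 ACh used in PAM mode). Top concentration 10 μM. EC50 values are geometric means of at least three experiments.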

[5] = target: T1, Muscarinic acetylcholine receptor M1; assay: Displacement of [3H]PT-1284 human muscarinic acetylcholine receptor M1 expressed in CHO cell membranes after 90 mins scintillation counting method
[6] = target: T1, Muscarinic acetylcholine receptor M1; assay: Agonist activity at human muscarinic acetylcholine receptor M1 expressed in CHO cells assessed as increase in calcium mobilization at 13 uM incubated for 10 mins by Fluo-8-AM dye based FLIPR assay relative to control; assay type: cell-based; settings: read-out: %max
Canis familiaris [7] = assay: Toxicity in dog assessed as unbound Cmax in brain required to show convulsions at 15 mg/kg, po administered as single dose using spray dried dispersion formulation; assay type: organism-based, Canis lupus familiaris; settings: in vivo
Canis familiaris [8] = assay: Toxicity in dog assessed as unbound Cmax in plasma required to show convulsions at 15 mg/kg, po administered as single dose using spray dried dispersion formulation; assay type: organism-based, Canis lupus familiaris; settings: in vivo
[9] = as §1, with “rat” for “dog”, “45” for “15”; assay type: organism-based
Cytochrome P450 3A4 = Cytochrome P450 3A4 (Homo sapiens, UniProt P08684); assay: Time dependent inhibition of CYP3A4 (unknown origin) by high throughput assay relative to 2-((3R,4S)-3-Hydroxytetrahydro-2H-pyran-4-yl)-5-methyl-6-(4-(oxazol-4-yl)benzyl)isoindolin-1-one; assay type: ADME
Rattus norvegicus [10] = assay: Toxicity in rat assessed as unbound Cmax in brain required to show convulsions at 45 mg/kg, po administered as single dose; assay type: organism-based; settings: in vivo
Rattus norvegicus [11] = assay: Toxicity in rat assessed as unbound Cmax in plasma required to show convulsions at 45 mg/kg, po administered as single dose; assay type: organism-based; settings: in vivo
[12] = Ratio of unbound AUC in rat brain to plasma at 45 mg/kg, po administered as single dose; assay type: ADME, organism-based
Summary of the method: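 Rats, 3 per sex, received a single oral 45 mg/kg dose as a nanosuspension in 1.25% w/v hydroxypropyl cellulose SL with 0.05% docusate sodium in purified water. The brain/plasma ratio is the AUC ratio of unbound drug in brain to unbound drug in plasma. It was used to estimate unbound brain levels from measured unbound plasma Cmax.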

Chain of Cytochrome P450 3A4 (P08684 whole entry): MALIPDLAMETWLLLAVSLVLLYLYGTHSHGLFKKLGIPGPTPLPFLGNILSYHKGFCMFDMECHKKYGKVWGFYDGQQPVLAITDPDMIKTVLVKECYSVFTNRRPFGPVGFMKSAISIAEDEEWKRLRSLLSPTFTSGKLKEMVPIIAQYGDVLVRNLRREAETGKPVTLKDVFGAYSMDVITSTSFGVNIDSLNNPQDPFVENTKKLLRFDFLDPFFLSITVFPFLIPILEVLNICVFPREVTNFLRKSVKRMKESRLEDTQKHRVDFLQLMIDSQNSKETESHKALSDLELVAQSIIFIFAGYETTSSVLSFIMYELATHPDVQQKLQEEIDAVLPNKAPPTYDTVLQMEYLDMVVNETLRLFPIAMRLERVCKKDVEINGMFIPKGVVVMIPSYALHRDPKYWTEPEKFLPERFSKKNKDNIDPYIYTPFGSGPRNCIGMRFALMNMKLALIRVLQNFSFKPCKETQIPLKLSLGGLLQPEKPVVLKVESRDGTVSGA

Row | Structure (SMILES) | EC50 [1] [nM] | efflux ratio (MDR1) | CLint scaled [2] [mL/min/kg] | further results
1 | Cc1nc(-c2ccc(Cc3cc4c(cc3C)CN([C@H]3CCOC[C@@H]3O)C4=O)cc2)co1 | 50 | 11 | 13 | –
2 | Cc1cc2c(cc1Cc1ccc(-c3cscn3)cc1)C(=O)N([C@H]1CCOC[C@@H]1O)C2 | 24 | 11 | 10 | –
3 | Cc1cnc(C(=O)N[C@H]2CCOC[C@@H]2O)cc1Cc1ccc(-c2cscn2)cc1 | – | – | – | Drug uptake(free) (Mus musculus): 14 nM; selectivity ratio [3]: 20; EC50 [4]: > 4000 nM; Ki [5]: 19 nM; Emax at 13 µM [6]: 34%; fCmax (Canis familiaris [7]): 290 nM; fCmax (Canis familiaris [8]): 950 nM; selectivity ratio [9]: > 29
4 | Cc1cc2c(cc1Cc1ccc(-c3cscn3)cc1)C(=O)N([C@H]1CCOC[C@@H]1O)CC2 | 7 | 12 | 25 | –
5 | Cn1ccc(-c2ccc(Cn3cc(C(=O)N[C@H]4CCOC[C@@H]4O)c4ncccc43)cc2)n1 | – | – | – | Drug uptake(free) (Mus musculus): 32 nM
6 | Cc1cc2c(cc1Cc1ccc(-n3cccn3)cc1)C(=O)N([C@H]1CCOC[C@@H]1O)CC2 | 18 | 11 | 15 | –
7 | Cc1cc2c(cc1Cc1ccc(-c3cocn3)cc1)C(=O)N([C@H]1CCOC[C@@H]1O)CC2 | 26 | 2.7 | 13 | fold change (FC) (Cytochrome P450 3A4): 6
8 | Cc1cc2c(cc1Cc1ccc(-n3ccnc3)cc1)C(=O)N([C@H]1CCOC[C@@H]1O)C2 | 68 | 53 | < 8 | –
9 | Cc1cn(-c2ccc(Cc3cc4c(cc3C)CN([C@H]3CCOC[C@@H]3O)C4=O)cc2)cn1 | 45 | 63 | 30 | –
10 | Cc1ccc(Cc2cc3c(=O)n([C@H]4CCCC[C@@H]4O)cnc3c3ccccc23)cn1 [MK-7622] | 63 | – | – | fCmax (Rattus norvegicus [10]): 130 nM; fCmax (Rattus norvegicus [11]): 550 nM; Drug uptake(free) (Mus musculus): 4 nM; EC50 [4]: > 2000 nM; Ki [5]: 8 nM; Kp uu [12]: 0.24; Emax at 13 µM [6]: 62%; selectivity ratio [9]: 33
11 | Cc1cc2c(cc1Cc1ccc(-c3cnn(C)c3)cc1)C(=O)N([C@H]1CCOC[C@@H]1O)C2 | 27 | 7.6 | 15 | –
12 | Cc1cc2c(cc1Cc1ccc(-n3cccn3)cc1)C(=O)N([C@H]1CCOC[C@@H]1O)C2 | 36 | 18 | < 8 | –
13 | Cc1nc(-c2ccc(Cc3cc4c(cc3C)CCN([C@H]3CCOC[C@@H]3O)C4=O)cc2)co1 | 23 | 14 | 21 | –
